Source: ChEMBL document CHEMBL1155457, “Discovery of the dual orexin receptor antagonist [(7R)-4-(5-chloro-1,3-benzoxazol-2-yl)-7-methyl-1,4-diazepan-1-yl][5-methyl-2-(2H-1,2,3-triazol-2-yl)phenyl]methanone (MK-4305) for the treatment of insomnia” (J Med Chem, 2010)
Each block holds one compound with its values, some of them ahead of it. The source made the active and inactive calls. The calls are words filed in the database; no cut-off is given here.

Experiments:
[1] = system: Rattus norvegicus; test: Antiinsomnic activity in Sprague-Dawley rat assessed as decrease in active wake duration at 10 mg/kg/day, po […]; type: functional, organism-based
Method in brief: (§1)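 Rats carried telemetry implants recording ECoG/EMG (sampled at 500 Hz) and had recovered at least 2 weeks after surgery. They were on a 12:12 light cycle with lights off at 04:00. After 2 days of vehicle habituation, four rats were dosed by oral gavage in 20% aqueous TPGS at 09:00, 5 h into the active phase. The design was a one-week crossover against vehicle. Recording ran 23 h; stages were auto-scored in 30-min bins, averaged over 7 days and compared by mixed-model ANOVA at each time point.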

[2] = system: Rattus norvegicus; test: Antiinsomnic activity in Sprague-Dawley rat assessed as increase in rapid-eye movement at 10 mg/kg/day, po measured with 3 to 4 hrs post last dose; type: functional, organism-based; method in brief: as §1
[3] = system: Rattus norvegicus; test: Antiinsomnic activity in Sprague-Dawley rat assessed as increase in delta sleep duration at 10 mg/kg/day, po measured with 3 to 4 hrs post last dose; type: functional, organism-based; method in brief: as §1
[4] = system: Rattus norvegicus; test: Antiinsomnic activity in Sprague-Dawley rat assessed as decrease in light sleep duration at 10 mg/kg/day, po measured with 3 to 4 hrs post last dose; type: functional, organism-based; method in brief: as §1
[5] = system: Liver microsomes; test: Idiosyncratic toxicity in human liver microsomes assessed GSH-derived reactive electrophilic adduct formation at 10 uM after 60 mins by UPLC/HRMS analysis relative to labetalol; set-up: species or system Microsome; details: 1 h
Method in brief: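 Pooled human liver microsomes (1 mg/mL protein) were incubated 60 min at 37 °C in 100 mM potassium phosphate pH 7.4. The mix held 10 μM compound, 1 mM MgCl2, 1 mM EDTA, 5 mM GSH and 1 mM NADPH. After quenching, GSH adducts were detected by UPLC/HRMS. Summed adduct peak areas were divided by the labetalol internal-standard area.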

[6] = target: T1, Orexin receptor type 2 (Homo sapiens, UniProt O43614); test: Displacement of [3H](S)-N-(2-(1H-pyrrol-1-yl)phenyl)-1-(2-(1-methyl-1H-benzo[d]imidazol-2-ylthio)acetyl)pyrrolidine-2-carboxamide from human OX2R expressed in CHO cells after 3 hrs by scintillation counting; type: cell-based
T1 sequence (O43614 whole entry): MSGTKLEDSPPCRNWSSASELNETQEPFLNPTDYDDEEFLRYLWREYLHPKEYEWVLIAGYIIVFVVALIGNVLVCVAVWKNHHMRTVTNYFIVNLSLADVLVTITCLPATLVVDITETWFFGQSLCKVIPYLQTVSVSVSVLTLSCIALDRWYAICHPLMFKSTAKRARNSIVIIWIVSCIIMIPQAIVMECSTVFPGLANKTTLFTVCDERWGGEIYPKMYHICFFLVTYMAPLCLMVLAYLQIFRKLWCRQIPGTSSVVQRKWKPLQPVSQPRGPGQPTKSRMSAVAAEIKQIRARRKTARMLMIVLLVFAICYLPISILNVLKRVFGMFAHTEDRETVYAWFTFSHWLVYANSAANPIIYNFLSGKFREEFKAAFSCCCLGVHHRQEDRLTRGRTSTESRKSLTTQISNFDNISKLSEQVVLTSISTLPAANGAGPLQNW

[7] = Volume of distribution at steady state in rat at 2 mg/kg, iv; type: ADME, organism-based; set-up: dose 2 mg/kg, route intravenous; details: in vivo, read-out: Vdss
Method in brief: (§2)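 IV PK in DMSO vehicle: rat at 2 mg/kg, dog at 0.5 mg/kg. Clearance, Vd_ss and terminal half-life were derived from plasma levels.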

[8] = Terminal half life in rat at 2 mg/kg, iv; type: ADME, organism-based; set-up: dose 2 mg/kg, route intravenous; details: in vivo, read-out: beta t1/2 (converted); method in brief: as §2
[9] = AUC in rat at 100 mg/kg, po; type: ADME, organism-based; set-up: dose 100 mg/kg, route oral; details: plasma
Method in brief: (§3)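 Rats dosed orally by gavage as the HCl salt in 20% TPGS. Plasma drug levels were followed to give AUC, Cmax and oral bioavailability.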

[10] = Cmax in rat at 100 mg/kg, po; type: ADME, organism-based; set-up: dose 100 mg/kg, route oral; details: in vivo; method in brief: as §3
[11] = Oral bioavailability in rat at 100 mg/kg; type: ADME, organism-based; details: in vivo; method in brief: as §3
[12] = Clearance in dog at 0.5 mg/kg, iv; type: ADME, organism-based, Canis lupus familiaris; set-up: dose 0.5 mg/kg, route intravenous; details: in vivo
Method in brief: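 Dogs received an IV dose with DMSO as vehicle (n = 3). Clearance was derived from plasma pharmacokinetics.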

[13] = Volume of distribution at steady state in dog at 0.5 mg/kg, iv; type: ADME, organism-based, Canis lupus familiaris; set-up: dose 0.5 mg/kg, route intravenous; details: in vivo, read-out: Vdss; method in brief: as §2
[14] = Terminal half life in dog at 0.5 mg/kg, iv; type: ADME, organism-based, Canis lupus familiaris; set-up: dose 0.5 mg/kg, route intravenous; details: in vivo, read-out: beta t1/2 (converted); method in brief: as §2
[15] = AUC in dog at 3 mg/kg, po; type: ADME, organism-based, Canis lupus familiaris; set-up: dose 3 mg/kg, route oral; details: plasma
[16] = Cmax in dog at 3 mg/kg, po; type: ADME, organism-based, Canis lupus familiaris; set-up: dose 3 mg/kg, route oral; details: in vivo
[17] = target: T2, Orexin/Hypocretin receptor type 1 (Homo sapiens, UniProt O43613); test: Displacement of [3H](S)-N-(biphenyl-2-yl)-1-(2-(1-methyl-1H-benzo[d]imidazol-2-ylthio)acetyl)pyrrolidine-2-carboxamide from human OX1R expressed in CHO cells after 3 hrs by scintillation counting; type: cell-based
T2 sequence (O43613 whole entry): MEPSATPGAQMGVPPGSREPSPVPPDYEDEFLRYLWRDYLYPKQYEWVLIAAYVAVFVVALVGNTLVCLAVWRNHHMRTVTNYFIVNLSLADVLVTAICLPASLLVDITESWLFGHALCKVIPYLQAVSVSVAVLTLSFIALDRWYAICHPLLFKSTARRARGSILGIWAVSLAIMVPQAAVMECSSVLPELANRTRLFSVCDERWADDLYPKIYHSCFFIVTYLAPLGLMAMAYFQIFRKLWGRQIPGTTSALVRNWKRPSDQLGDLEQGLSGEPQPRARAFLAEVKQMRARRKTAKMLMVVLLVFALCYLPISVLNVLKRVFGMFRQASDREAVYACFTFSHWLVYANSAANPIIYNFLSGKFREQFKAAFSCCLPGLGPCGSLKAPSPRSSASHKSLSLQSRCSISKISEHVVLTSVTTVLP

[18] = target: T2, Orexin/Hypocretin receptor type 1; test: Displacement of [3H]N-cyclobutyl-5-methyl-N-(2-(1-methyl-1H-benzo[d]imidazol-2-ylthio)ethyl)-2-(2H-1,2,3-triazol-2-yl)benzamide from human OX1R expressed in CHO cells after 20 hrs by scintillation counting; type: cell-based
[19] = Lipophilicity, log P of the compound; type: physicochemical; details: octanol/water
[20] = Drug level in Sprague-Dawley rat plasma at 10 mg/kg/day, po after 1 hr; type: ADME, organism-based; set-up: route oral; details: read-out: Drug uptake
[21] = Drug level in Sprague-Dawley rat CSF at 10 mg/kg/day, po after 1 hr; type: ADME, organism-based, Cerebrospinal fluid; set-up: route oral; details: read-out: Drug uptake
[22] = Fraction unbound in rat plasma; type: ADME, cell-free
[23] = Oral bioavailability in dog at 3 mg/kg; type: ADME, organism-based, Canis lupus familiaris; details: in vivo
[24] = Oral bioavailability in rat at 10 mg/kg; type: ADME, organism-based; details: in vivo
[25] = Clearance in rat at 10 mg/kg, iv; type: ADME, organism-based; set-up: dose 10 mg/kg, route intravenous; details: in vivo

Ki [6]: 0.59 nM
Vd [7]: 1.08 L/kg
half-life [8]: 21 min
AUC [9]: 1.5 µM·h
Cmax [10]: 650 nM
bioavailability [11]: 2%
clearance [12]: 11.6 mL/min/kg
Vd [13]: 0.86 L/kg
half-life [14]: 76.8 min
AUC [15]: 1.81 µM·h
Cmax [16]: 1440 nM
SMILES: Cc1ccc(-n2nccn2)c(C(=O)N2CCCN(c3ncc4ccccc4n3)CC2)c1
Activity [1]: Active
Activity [2]: Active
Activity [3]: Active
Activity [4]: Active
Ratio [5]: 5

Ki [17]: 54 nM
Ki [18]: 54 nM
Ki [6]: 8.5 nM
SMILES: C[C@H]1CCN(c2ncc3ccccc3n2)CCN1C(=O)c1ccccc1-n1nccn1

logP [19]: 3
concentration at 1 h [20]: 20 nM
concentration at 1 h [21]: 1000 nM
fraction unbound [22]: 0.03
clearance [12]: 5.2 mL/min/kg
bioavailability [23]: 37%
bioavailability [24]: 47%
clearance [25]: 33 mL/min/kg
SMILES: Cc1ccc(-n2nccn2)c(C(=O)N2CCN(c3ncc4cc(F)ccc4n3)CC[C@H]2C)c1
Activity [1]: Active
Activity [2]: Active
Activity [3]: Active
Activity [4]: Active
